# Peptide text beside a SMILES is read from it. * marks the point of attachment. Boc = CC(C)(C)OC(=O)*
# Assays:
# [1] = Compound was evaluated for the inhibition of Leucine aminopeptidase and the inhibition constant was determined after preincubating the enzyme and inhibitor
# Cytosol aminopeptidase = Cytosol aminopeptidase (Homo sapiens, UniProt P28838); test: Compound was evaluated for the inhibition of Leucine aminopeptidase and the inhibition constant was determined after preincubating the enzyme and inhibitor
# How it was run: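 For initial rates, enzyme was added to substrate plus inhibitor to start the reaction. For steady-state rates, enzyme was preincubated 15-20 min with inhibitor, then substrate was added. Double-reciprocal (Lineweaver-Burk) analysis was used.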
# [2] = target: Cytosol aminopeptidase (Sus scrofa) (UniProt P28839); test: Compound was evaluated for the inhibition of Leucine aminopeptidase from porcine kidney and the inhibition constant was determined after preincubating the enzyme and inhibitor
# [3] = target: Cytosol aminopeptidase (Sus scrofa) (UniProt P28839); test: Compound was evaluated for the inhibition of Leucine aminopeptidase and the inhibition constant was determined after preincubating the enzyme and inhibitor
# [4] = target: Cytosol aminopeptidase (Sus scrofa) (UniProt P28839); test: as above; remark: listed apart in the source
# Sequence of Cytosol aminopeptidase (Sus scrofa) (P28839 whole entry, looked up): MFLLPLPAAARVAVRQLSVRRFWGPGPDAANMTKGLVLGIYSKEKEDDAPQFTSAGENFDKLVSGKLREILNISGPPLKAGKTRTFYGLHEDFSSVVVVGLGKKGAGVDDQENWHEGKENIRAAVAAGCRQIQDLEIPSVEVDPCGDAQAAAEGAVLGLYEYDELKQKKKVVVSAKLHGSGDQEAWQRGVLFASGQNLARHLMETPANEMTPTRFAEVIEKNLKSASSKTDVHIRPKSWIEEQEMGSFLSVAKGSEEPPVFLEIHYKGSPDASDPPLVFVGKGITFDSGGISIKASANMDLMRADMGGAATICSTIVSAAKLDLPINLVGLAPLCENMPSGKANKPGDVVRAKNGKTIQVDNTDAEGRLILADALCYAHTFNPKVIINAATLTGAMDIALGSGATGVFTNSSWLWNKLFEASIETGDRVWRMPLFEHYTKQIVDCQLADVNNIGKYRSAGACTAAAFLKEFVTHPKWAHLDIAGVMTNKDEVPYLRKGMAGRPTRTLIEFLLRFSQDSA
# Sequence of Cytosol aminopeptidase (P28838 whole entry): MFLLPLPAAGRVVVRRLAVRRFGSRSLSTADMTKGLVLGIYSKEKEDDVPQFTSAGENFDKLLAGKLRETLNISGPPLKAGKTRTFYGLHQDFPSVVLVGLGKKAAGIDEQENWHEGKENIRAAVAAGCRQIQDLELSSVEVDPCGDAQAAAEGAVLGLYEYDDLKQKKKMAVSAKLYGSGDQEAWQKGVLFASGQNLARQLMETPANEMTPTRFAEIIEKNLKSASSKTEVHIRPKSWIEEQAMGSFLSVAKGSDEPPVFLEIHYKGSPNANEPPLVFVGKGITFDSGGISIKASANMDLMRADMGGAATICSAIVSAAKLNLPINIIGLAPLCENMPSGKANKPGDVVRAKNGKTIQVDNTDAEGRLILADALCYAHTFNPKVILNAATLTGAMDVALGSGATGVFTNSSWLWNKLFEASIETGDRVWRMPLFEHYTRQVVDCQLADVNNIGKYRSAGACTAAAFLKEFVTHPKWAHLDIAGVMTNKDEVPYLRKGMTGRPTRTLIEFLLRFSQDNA
compound,measurement,setting,value
CC(C)C[C@H](NC(=O)[C@@H](O)[C@H](N)CC(C)C)C(=O)O [2-(3-Amino-2-hydroxy-5-methyl-hexanoylamino)-4-methyl-pentanoic acid],Ki,[1],0.12 µM
CC(C)CC(NC(=O)[C@H](C)[C@@H](N)Cc1ccccc1)C(=O)O (some centres not stated) [2-(3-Amino-2-methyl-4-phenyl-butyrylamino)-4-methyl-pentanoic acid],Ki,Cytosol aminopeptidase,3.78 µM
CC(C)[C@H](NC(=O)OC(C)(C)C)C(=O)N[C@H](C(=O)N[C@@H](CC(=O)O)C(=O)O)C(C)C [2-[2-(2-tert-Butoxycarbonylamino-3-methyl-butyrylamino)-3-methyl-butyrylamino]-succinic acid] (Boc-Val-Val-Asp-OH),Ki,[2],1400 µM
CC(C)CC(N)C(O)C(=O)NC(C(=O)NC(CC(=O)O)C(=O)O)C(C)C (configuration not stated) [2-[2-(3-Amino-2-hydroxy-5-methyl-hexanoylamino)-3-methyl-butyrylamino]-succinic acid],Ki,[1],1.24 µM
CC(C)C[C@@H](N)CC(=O)N[C@H](C(=O)N[C@H](C(=O)N[C@@H](CC(=O)O)C(=O)O)C(C)C)C(C)C [2-{2-[2-(3-Amino-5-methyl-hexanoylamino)-3-methyl-butyrylamino]-3-methyl-butyrylamino}-succinic acid],Ki,[3],681 µM
CC(C)CCNC(=O)[C@@H](NC(=O)[C@@H](NC(=O)[C@H](O)[C@@H](N)CC(C)C)C(C)C)C(C)C [3-Amino-2-hydroxy-5-methyl-hexanoic acid {2-methyl-1-[2-methyl-1-(3-methyl-butylcarbamoyl)-propylcarbamoyl]-propyl}-amide],Ki,[4],0.89 µM
CC(C)CCNC(=O)[C@H](O)[C@@H](N)Cc1ccccc1 [3-Amino-2-hydroxy-N-(3-methyl-butyl)-4-phenyl-butyramide],Ki,[2],0.5 µM
